In ChEMBL document CHEMBL1151915, “Structure-activity relationship studies of small-molecule inhibitors of Wnt response” (Bioorg Med Chem Lett, 2009):
In brackets after ≈: the same amount, converted by molar mass. Activity calls are given as the source filed them. The rule behind the calls is not given here.

Experiments:
[1] = Half life in mouse hepatocytes; type: ADME, cell-based, Liver, Hepatocyte
Summary of the method: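 Cryopreserved murine CD1 hepatocytes (10^5 cells) incubated with 2 μM compound; reactions stopped at set time points with methanol; saline or buffer incubations served as controls.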

[2] = Half life in mouse liver S9 fraction; type: ADME, subcellular
[3] = species on record: Danio rerio; assay: Inhibition of fin regeneration in zebrafish; type: functional
[4] = Half life in mouse blood; type: ADME, tissue-based
Summary of the method: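 Compound at 2 μM incubated in whole blood from C57BL/6 mice; incubation stopped at set time points by adding methanol; saline or buffer incubations run as controls.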

COc1ccccc1NC(=O)c1ccc(N2C(=O)[C@@H]3[C@H](C2=O)[C@@H]2C=C[C@H]3C2)cc1
half-life [1]: 10 min

O=C(Nc1cccc2cccnc12)c1ccc(N2C(=O)[C@@H]3[C@H](C2=O)[C@@H]2C=C[C@H]3C2)cc1
half-life [2]: 20 min
half-life [1]: 20 min
MIC [3]: 0.5 µM (≈ 0.205 µg/mL)
half-life [4]: 60 min

O=C(Nc1ccc(F)cc1)c1ccc(N2C(=O)[C@@H]3[C@H](C2=O)[C@@H]2C=C[C@H]3C2)cc1
half-life [1]: 60 min

O=C(Nc1ccc(F)cc1F)c1ccc(N2C(=O)[C@@H]3[C@H](C2=O)[C@@H]2C=C[C@H]3C2)cc1
inhibition [3]: Active
